What all share (format): functional
The subject of experiment [1] is Staphylococcus aureus. In words: Antimicrobial activity against methicillin-resistant Staphylococcus aureus XU212. In short, it runs like this: (§1)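 Broth microdilution MIC per NCCLS guidelines, at least in duplicate, in cation-adjusted Mueller-Hinton broth (20 mg/L Ca2+, 10 mg/L Mg2+). Strains grown on nutrient agar first. Inoculum 5×10^5 cfu prepared in 0.9% saline against a McFarland standard. Compounds dissolved in DMSO, 2-fold serial dilutions, final 1–512 µg/mL (DMSO ≤3.125% v/v). MIC taken as lowest concentration with no visible growth.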

Experiment [2] deals with Staphylococcus aureus. As to the kind of experiment: Antimicrobial activity against Staphylococcus aureus ATCC 25923. The method, boiled down: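 Broth microdilution MIC per NCCLS guidelines, at least in duplicate. Inoculum 5×10^5 cfu prepared in 0.9% saline against a McFarland standard. Cation-adjusted Mueller-Hinton broth with 20 mg/L Ca2+ and 10 mg/L Mg2+. Compounds dissolved in DMSO, then 2-fold serial dilutions, final 1–512 μg/mL; DMSO at most 3.125% v/v. MIC is the lowest concentration giving no visible growth.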

The test system of experiment [3] is KB. As to the kind of experiment: Cytotoxicity against human KB cells after 72 hrs. Conditions: read-out: ED50 (the source's name). In short, it runs like this: (§2)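 Cells grown in RPMI 1640 with 10% fetal bovine serum at 37 °C, 5% CO2, humidified. Log-phase cells treated in triplicate with test samples at 0.16–20 μg/mL for 72 h. Growth read by the NCI sulforhodamine method. ED50 is the dose inhibiting 50% of control growth, estimated from a semilog plot of concentration against percentage of viable cells.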

For experiment [4], the system named is HEp-2. As to the kind of experiment: Cytotoxicity against human Hep2 cells after 72 hrs. Conditions: HEp-2, 72 h, read-out: ED50 (the source's name). The method, boiled down:
as §2

Experiment [5] has as its system HeLa. In words: Cytotoxicity against human HeLa cells after 72 hrs. Conditions: read-out: ED50 (the source's name). The method, boiled down: as §2
Experiment [6] relates to Staphylococcus aureus. In words: Antimicrobial activity against epidemic methicillin-resistant Staphylococcus aureus 15 containing mecA gene. The method, boiled down: as §1
The subject of experiment [7] is Staphylococcus aureus. As to the kind of experiment: Antimicrobial activity against multidrug-resistant Staphylococcus aureus over expressing NorA MDR efflux pump. In short, it runs like this: as §1

Our source for the MIC and EC50 values is ChEMBL document CHEMBL1157407, “Inhibitors of bacterial multidrug efflux pumps from the resin glycosides of Ipomoea murucoides” (2008).

SMILES strings stand for the structures. Values after ≈ are worked out from the molar mass of the structure shown.

As usually defined, the MIC is the least concentration at which growth counts as inhibited. A low value points to inhibition by little substance. Turning to `C/C=C(\C)C(=O)O[C@H]1[C@H](O)[C@@H](O)[C@H](O[C@@H]2[C@H]3OC(=O)CCCCCCCCC[C@H](CCCCC)O[C@@H]4O[C@H](C)[C@@H](O)[C@H](O)[C@H]4O[C@@H]4O[C@H](CO)[C@@H](OC(=O)[C@H](C)[C@@H](C)O)[C@H](O)[C@H]4O[C@H](O[C@H]2C)[C@@H]3OC(=O)[C@@H](C)CC)O[C@@H]1C` [ORIZABIN IX], the MIC in experiment [1] is 256 µg/mL (≈ 228 µM); in experiment [2] it was above 512 µg/mL; in experiment [6] it was 256 µg/mL (≈ 228 µM); in experiment [7], 512 µg/mL (≈ 457 µM). Also, the EC50 in experiment [3], in experiment [4] and in experiment [5] was above 20 µg/mL throughout.

Turning to `CCCCCCCCCCCC(=O)O[C@H]1[C@H](O[C@@H]2[C@H]3OC(=O)CCCCCCCCC[C@H](CCCCC)O[C@@H]4O[C@H](C)[C@H](O)[C@H](O)[C@H]4O[C@H](O[C@H]2C)[C@@H]3O)O[C@@H](C)[C@H](O[C@@H]2O[C@@H](C)[C@H](OC(=O)[C@@H](C)CC)[C@@H](O)[C@H]2O)[C@H]1O[C@@H]1O[C@@H](C)[C@H](O)[C@@H](O)[C@H]1O` [PESCAPREIN III], the minimal inhibitory concentration (MIC) in experiment [1], in experiment [2], in experiment [6] and in experiment [7] was above 512 µg/mL in each case. Moreover, the EC50 is 15.7 µg/mL (≈ 12.5 µM) in experiment [3], 4.7 µg/mL (≈ 3.76 µM) in experiment [4] and above 20 µg/mL in experiment [5].

For the molecule `CCCCC[C@H]1CCCCCCCCCC(=O)O[C@H]2[C@@H](O)[C@H](O[C@H]3[C@H](O1)O[C@H](C)[C@H](O)[C@@H]3O)O[C@@H](C)[C@@H]2O[C@@H]1O[C@@H](C)[C@H](O[C@@H]2O[C@@H](C)[C@H](OC(=O)[C@@H](C)CC)[C@@H](O)[C@H]2O)[C@@H](O[C@@H]2O[C@@H](C)[C@H](O)[C@@H](O)[C@H]2O)[C@H]1OC(=O)[C@@H](C)CC` [STOLONIFERIN I], the minimum inhibitory concentration (MIC) in experiment [1] was 256 µg/mL (≈ 222 µM); in experiment [2] it was above 512 µg/mL; in experiment [6] it was 512 µg/mL (≈ 444 µM); in experiment [7], 64 µg/mL (≈ 55.5 µM). Moreover, the EC50 in experiment [3], in experiment [4] and in experiment [5] was above 20 µg/mL throughout.

`CCCCC[C@H]1CCCCCCCCCC(=O)O[C@H]2[C@H](O)[C@@H](CO)O[C@@H](O[C@H]3[C@H](O1)O[C@H](C)[C@H](O)[C@@H]3O)[C@@H]2O[C@@H]1O[C@@H](C)[C@H](OC(=O)[C@@H](C)CC)[C@@H](O[C@@H]2O[C@@H](C)[C@H](O)[C@@H](O)[C@H]2O)[C@H]1OC(=O)[C@@H](C)CC` [TRICOLORIN A]: the minimum inhibitory concentration (MIC) worked out at 8 µg/mL (≈ 7.82 µM) in experiment [1], 16 µg/mL (≈ 15.6 µM) in experiment [2], 4 µg/mL (≈ 3.91 µM) in experiment [6] and 8 µg/mL (≈ 7.82 µM) in experiment [7]. In addition, the EC50 in experiment [3] turned out to be 1 µg/mL (≈ 0.977 µM); in experiment [4], 1.6 µg/mL (≈ 1.56 µM); in experiment [5], 4.7 µg/mL (≈ 4.59 µM).

Turning to `CCCCC[C@H]1CCCCCCCCCC(=O)O[C@H]2[C@H](O)[C@@H](CO)O[C@@H](O[C@H]3[C@H](O1)O[C@H](C)[C@@H](O)[C@@H]3O)[C@@H]2O[C@@H]1O[C@@H](C)[C@H](OC(=O)[C@@H](C)CC)[C@@H](O[C@@H]2O[C@@H](C)[C@H](O)[C@@H](O)[C@H]2O)[C@H]1OC(=O)[C@@H](C)CC` [TRICOLORIN E], the MIC turned out to be 8 µg/mL (≈ 7.82 µM) in experiment [1], 16 µg/mL (≈ 15.6 µM) in experiment [2], 8 µg/mL (≈ 7.82 µM) in experiment [6] and 8 µg/mL (≈ 7.82 µM) in experiment [7]. In addition, the EC50 in experiment [3], in experiment [4] and in experiment [5] was above 20 µg/mL in each case.
